Common to all, as to format: functional
The subject of one assay is A2780. The assay can be described thus: Antiproliferative activity against A2780 cell line after 48 hrs by SRB assay. The note with it: Homo sapiens, A2780, 48 h. The method in brief:
(§1)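 Human solid tumor cells exposed 48 h to compound in duplicate at five tenfold dilutions, top final concentration 100 µM (DMSO stock at 400× that; controls got matching DMSO). Cells precipitated with ice-cold 50% TCA, fixed 60 min at 4 °C, stained by SRB, OD read at 490 nm. Percentage growth from OD at start versus end of exposure, corrected for medium-only background. GI50 = concentration giving PG +50 (NCI protocol); means of two to four experiments.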
A general note: Sulforhodamine B stains cellular protein and so reports cell mass.

For the next assay, the system named is SW1573. The assay can be described thus: Antiproliferative activity against SW1573 cell line after 48 hrs by SRB assay. The note with it: Homo sapiens, SW1573, 48 h. The method in brief:
as §1

For a further assay, the system named is WiDr. The assay can be described thus: Antiproliferative activity against WiDr cell line after 48 hrs by SRB assay. To be noted: Homo sapiens. The essentials:
as §1

Each structure is given as a SMILES string. Bounds are passed on as bounds.

One may read the GI50 as the concentration at which growth is held to half of that of the control. The low end stands for greater sensitivity of the cells, the high end for lower sensitivity of the cells. In the case of `CC(=O)/C=C/C1CCCCC1`, the 50% growth inhibitory concentration (GI50) with A2780 came out at 21 µM; with SW1573, 30 µM; with WiDr, 23 µM.

Turning to `CC(C)C/C=C/C(=O)c1ccccc1`, the GI50 in the assay with A2780 was found to be 20 µM; in the assay with SW1573 it was 31 µM; with WiDr it was 22 µM.

As to `CC(C)CC(O)CC(=O)/C=C\c1ccccc1` (stereo not drawn), the figures for the GI50 in the assay with A2780, in the assay on SW1573 and in the assay with WiDr were 2.6 µM, 13 µM and 16 µM, respectively.

For the compound `CC(C)C/C=C(/C(=O)c1ccccc1)c1ccccc1`, the GI50 in the assay with A2780 was 21 µM; with SW1573 it was 33 µM; with WiDr, 21 µM.

As to `Cc1ccc(/C=C\C(=O)CC(O)CC(C)C)cc1` (stereo not drawn), the GI50 came to 3.9 µM in the assay on A2780, 12 µM with SW1573 and 15 µM with WiDr.

For the compound `O=C(/C=C/c1ccccc1)CC(O)c1ccccc1` (stereo not drawn), the GI50 worked out at 3.3 µM with A2780, 4.3 µM in the assay on SW1573 and 14 µM with WiDr.

In the case of `CCCCCC/C=C/C(C)=O`, the GI50 in the assay on A2780 stood at 91 µM; with SW1573 it was 79 µM; with WiDr, 56 µM.

With `CC(C)CC(O)C(C)C(=O)/C=C\c1ccc(Br)cc1` (stereo not drawn), the 50% growth inhibitory concentration (GI50) in the assay on A2780 was 5.5 µM; with SW1573, 11 µM; in the assay on WiDr, 12 µM.

As to `CC(C)(C)/C=C/C(=O)CC(O)C(C)(C)C` (stereo not drawn), the GI50 in the assay on A2780 came to 9.9 µM; with SW1573, 26 µM; with WiDr it was 59 µM.

As to `CC(C)C/C=C(\CO)C(=O)c1ccccc1`, the GI50 in the assay on A2780 stood at 18 µM; in the assay on SW1573 it was 24 µM; in the assay on WiDr it was 19 µM.

On to `O=C(/C=C/C1CCCCC1)CC(O)C1CCCCC1` (stereo not drawn), for which the GI50 amounted to 1.8 µM in the assay on A2780, 3.1 µM with SW1573 and 2.9 µM in the assay on WiDr.

Consider `O=C(/C=C/CCCCCCCCCCBr)CC(O)CCCCCCCCCCBr` (stereo not drawn), for which the GI50 in the assay on A2780 was 16 µM; in the assay on SW1573 it was 30 µM; in the assay with WiDr it was 32 µM.

Turning to `CC(C)C/C=C/C(=O)CC(O)CC(C)C` (stereo not drawn), the 50% growth inhibitory concentration (GI50) in the assay with A2780 amounted to 17 µM; in the assay on SW1573, 27 µM; in the assay on WiDr it was 21 µM.

In the case of `CCCCCC/C=C/C(=O)CC(O)CCCCCC` (stereo not drawn), the figures for the GI50 in the assay with A2780, in the assay with SW1573 and with WiDr were 26 µM, 25 µM and 31 µM, respectively.

With `C/C(=C\CC(C)C)C(=O)c1ccccc1`, the GI50 in the assay with A2780, with SW1573 and in the assay with WiDr was > 100 µM throughout.

On to `C/C(=C\C1CCCCC1)C(=O)c1ccccc1`, for which the figures for the 50% growth inhibitory concentration (GI50) in the assay on A2780, in the assay with SW1573 and with WiDr were 28 µM, 36 µM and 41 µM, respectively.

The values above are taken from ChEMBL document CHEMBL1146966, “Beta'-hydroxy-alpha,beta-unsaturated ketones: a new pharmacophore for the design of anticancer drugs” (2006).
